The text below walks through data of ChEMBL document CHEMBL3351423, “2-Phenylaminonaphthoquinones and related compounds: synthesis, trypanocidal and cytotoxic activities” (Bioorg Med Chem, 2014).

In general, IC50 refers to the concentration that inhibits the measured activity by half.

Experiment [1] concerns Vero. Nature of the experiment: Cytotoxicity against african green monkey Vero cells by MTT assay. It is filed as cell-based. The note with it: Chlorocebus sabaeus. A digest of the protocol:
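Vero cells in RPMI 1640 without phenol red, with compound added from DMSO (final below 0.25% v/v). Read by MTT (5 mg/mL) plus 0.22 mg/mL phenazine methosulfate for 4 h at 37 °C, formazan dissolved in 10% SDS/0.01 M HCl overnight, OD at 570 nm. IC50 from four-parameter nonlinear fit; at least three experiments, triplicate cultures.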

For experiment [2], the system named is Trypanosoma cruzi. Nature of the experiment: Trypanocidal activity against epimastigote stage of Trypanosoma cruzi assessed as cell viability after 24 hrs by MTT assay. Background: Formazan colour is commonly taken as a measure of viable cells.
The subject of experiment [3] is MDA-MB-231. The experiment is described as follows: Antiproliferative activity against human MDA-MB-231 cells after 72 hrs. The settings on record: MDA-MB-231, 72 h. It is filed as functional, cell-based. A digest of the protocol: (§1)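 Cells grown in DMEM with 10% FCS, penicillin/streptomycin and 1 mM glutamine. Seeded at 3 × 10³ cells/well and allowed to attach for 24 h at 37 °C in 5% CO₂. Exposed continuously for 72 h to four serial dilutions (12.5 to 100 µM), in triplicate; final DMSO 0.1%, DMSO-only controls. Read by sulforhodamine B after TCA fixation, with doxorubicin as reference.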

Experiment [4] can be described thus: Antiproliferative activity against human PC3 cells after 72 hrs. It is filed as functional, cell-based. The note with it: PC-3, 72 h. A digest of the protocol:
as §1

For experiment [5], the system named is MCF7. Nature of the experiment: Antiproliferative activity against human MCF7 cells after 72 hrs. It is filed as functional, cell-based. The settings on record: MCF7, 72 h. Summed up: as §1
Experiment [6] can be described thus: Antiproliferative activity against human dermal fibroblast cells after 72 hrs. It is filed as cell-based. A digest of the protocol:
as §1

Experiment [7] deals with MCF7. The experiment is described as follows: Selectivity index, ratio of IC50 for human dermal fibroblast cells to IC50 for human MCF7 cells. It is filed as functional. A digest of the protocol:
(§2)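 Selectivity index calculated as IC50 in non-tumoral dermal human fibroblasts divided by IC50 in the cancer line. Both IC50s come from a 72 h sulforhodamine B growth assay with four dilutions (12.5–100 µM) in triplicate.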

Experiment [8] relates to Fibroblast. The experiment is described as follows: Selectivity index, ratio of IC50 for human dermal fibroblast cells to IC50 for human PC3 cells. It is filed as functional. A digest of the protocol: as §2
Experiment [9] has as its system Trypanosoma cruzi. Nature of the experiment: Trypanocidal activity against trypomastigote form of Trypanosoma cruzi infected in african green monkey Vero cells assessed as cell viability after 5 to 7 days by MTT assay. It is filed as functional.
The nature of experiment [10]: Selectivity index, ratio of CC50 for african green monkey Vero cells to IC50 for epimastigote stage of Trypanosoma cruzi. It is filed as functional. Summed up:
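Selectivity index taken as Vero IC50 divided by epimastigote IC50. Both values are from MTT viability assays, with Vero cells read at 37 °C and epimastigotes at 28 °C.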

Experiment [11] deals with Fibroblast. The experiment is described as follows: Selectivity index, ratio of IC50 for human dermal fibroblast cells to IC50 for human MDA-MB-231 cells. It is filed as functional. Summed up:
as §2

With `O=C1C=C(Nc2ccc(O)cc2)C(=O)c2ccccc21`, the 50% inhibitory concentration (IC50) in [1] and in experiment [2] was greater than 25 µM throughout.

With `COc1ccc(NC2=CC(=O)c3ccccc3C2=O)cc1`, the IC50 in experiment [3] was greater than 100 µM; in experiment [4], 35.4 µM; in experiment [1], greater than 25 µM; in experiment [5], greater than 100 µM; in experiment [6] it was 65.4 µM; in experiment [2], greater than 25 µM.

As for `COc1ccc(OC)c(NC2=CC(=O)c3ccccc3C2=O)c1`, the IC50 in [3] is 87.5 µM; in experiment [4], 1.03 µM; in experiment [1], greater than 50 µM; in experiment [5], 0.21 µM; in experiment [6], greater than 100 µM; in experiment [2], 23.3 µM. The “Selectivity Index” value in experiment [7] is greater than 480; in experiment [8], greater than 97.

In the case of `COc1ccc(OC)c(NC2=C(Cl)C(=O)c3ccccc3C2=O)c1`, the 50% inhibitory concentration (IC50) in [1] and in experiment [2] was greater than 100 µM throughout.

On to `O=C1C=C(Nc2ccc3ccccc3c2)C(=O)c2ccccc21`, for which the IC50 in experiment [1] stood at 6.97 µM; in experiment [2] it was 9.02 µM. Moreover, the “inhibition (INH)” value in [9] worked out at 86.02%. Moreover, the “Selectivity Index” value in [10] stood at 0.77.

For `O=C1C(O)=C(c2ccccc2[N+](=O)[O-])C(=O)c2ccccc21`, the IC50 in experiment [1] and in [2] was greater than 100 µM each time.

Regarding `COc1ccccc1NC1=CC(=O)c2ccccc2C1=O`, the IC50 in experiment [3] was greater than 100 µM; in [4], greater than 100 µM; in experiment [1] it was greater than 25 µM; in experiment [5], greater than 100 µM; in experiment [6], greater than 100 µM; in experiment [2] it was 3.49 µM. Also, the “inhibition (INH)” value in experiment [9] is listed as 18.78%.

`COc1cccc(NC2=CC(=O)c3ccccc3C2=O)c1`: the half-maximal inhibitory concentration (IC50) in experiment [3] was greater than 100 µM; in [4] it was greater than 100 µM; in [1] it was greater than 25 µM; in experiment [5], greater than 100 µM; in [6], greater than 100 µM; in [2] it was greater than 25 µM.

`COc1ccc(NC2=CC(=O)c3ccccc3C2=O)cc1OC`: the IC50 in experiment [3] is 10.2 µM; in experiment [4], 10.4 µM; in experiment [1] it was greater than 25 µM; in [5], 22.2 µM; in experiment [6], greater than 100 µM; in experiment [2] it was 25 µM.

As to `COc1ccc(NC2=CC(=O)c3ccccc3C2=O)c(OC)c1`, the IC50 in experiment [3] is greater than 100 µM; in [4] it was 60 µM; in experiment [1], greater than 25 µM; in experiment [5] it was greater than 100 µM; in [6], greater than 100 µM; in [2], greater than 25 µM.

Regarding `CCCCCCOc1ccc(NC2=CC(=O)c3ccccc3C2=O)cc1`, the IC50 in experiment [3] was greater than 100 µM; in [4] it was 27.9 µM; in experiment [1], 27 µM; in experiment [5], greater than 100 µM; in experiment [6], greater than 100 µM; in [2], 1.72 µM. The “inhibition (INH)” value in [9] amounted to 69.63%. The “Selectivity Index” value in experiment [10] is 16.

With `Cc1ccc(NC2=CC(=O)c3ccccc3C2=O)c(C)c1`, the IC50 in experiment [1] and in [2] was greater than 25 µM each time.

Take `CCCCCCOc1ccc(NC2=C(Cl)C(=O)c3ccccc3C2=O)cc1`: the half-maximal inhibitory concentration (IC50) in experiment [3] is greater than 100 µM; in [4] it was greater than 100 µM; in experiment [1], 196 µM; in experiment [5], greater than 100 µM; in experiment [6] it was greater than 100 µM; in [2], 6.04 µM. Also, the “inhibition (INH)” value in [9] turned out to be 46.3%. The “Selectivity Index” value in experiment [10] stood at 32.

As for `O=C1C=C(Nc2cccc3ccccc23)C(=O)c2ccccc21`, the IC50 in [1] was greater than 25 µM; in experiment [2] it was 15.9 µM. For the same compound, in experiment [9], the “inhibition (INH)” value turned out to be 59.67%.

`COc1cccc2c3c([nH]c12)C(=O)c1ccccc1C3=O`: the IC50 is greater than 100 µM in [3]; greater than 100 µM in [4]; 21.7 µM in experiment [1]; greater than 100 µM in [5]; greater than 100 µM in experiment [6]; 20.9 µM in experiment [2]. In experiment [9], the “inhibition (INH)” value amounted to 12.21%. In [10], the “Selectivity Index” value amounted to 0.95.

For the compound `COc1ccc2c3c([nH]c2c1)C(=O)c1ccccc1C3=O`, the IC50 in [1] and in experiment [2] was greater than 25 µM throughout.

For `COc1ccc2[nH]c3c(c2c1)C(=O)c1ccccc1C3=O`, the IC50 was greater than 100 µM in experiment [3]; greater than 100 µM in [4]; greater than 50 µM in [1]; greater than 100 µM in experiment [5]; greater than 100 µM in experiment [6]; greater than 50 µM in experiment [2].

With `COc1ccc(OC)c2c3c([nH]c12)C(=O)c1ccccc1C3=O`, the 50% inhibitory concentration (IC50) in experiment [1] and in experiment [2] was greater than 100 µM in each case.

In the case of `CCCCCCOc1ccc2[nH]c3c(c2c1)C(=O)c1ccccc1C3=O`, the IC50 in experiment [1] and in [2] was greater than 100 µM each time.

For the compound `COc1cc2c(cc1OC)C(=O)c1c([nH]c3cc(OC)c(OC)cc13)C2=O`, the IC50 in [1] and in experiment [2] was greater than 100 µM each time.

Take `COc1ccc2c(c1)c1c(n2C)C(=O)c2ccccc2C1=O`: the IC50 in experiment [3] was greater than 100 µM; in experiment [4], greater than 100 µM; in experiment [1] it was greater than 25 µM; in experiment [5] it was greater than 100 µM; in experiment [6] it was greater than 100 µM; in experiment [2], greater than 25 µM.

For `COc1cc2c3c(n(C)c2cc1OC)C(=O)c1ccccc1C3=O`, the IC50 in [3], in experiment [4], in [1], in experiment [5], in [6] and in experiment [2] was greater than 100 µM throughout.

Take `COc1ccc(OC)c(NC2=CC(=O)c3ncccc3C2=O)c1`: the IC50 stood at 8.8 µM in [3]; 0.53 µM in [4]; 15.4 µM in experiment [1]; 0.12 µM in experiment [5]; 22.5 µM in experiment [6]; 2.45 µM in experiment [2]. Besides, the “Selectivity Index” value in experiment [7] is 188; in experiment [8] it was 42; in experiment [10] it was 6.3. Further, the “inhibition (INH)” value in experiment [9] was found to be 32.62%.

Regarding `O=C1C(Cl)=C(Nc2cccnc2)C(=O)c2ccccc21`, the half-maximal inhibitory concentration (IC50) in [1] and in experiment [2] was greater than 100 µM in each case.

Take `Cc1cnc2c(c1)C(=O)C=C(Nc1ccccc1)C2=O`: the IC50 in [1] is 16.2 µM; in experiment [2] it was 5.79 µM. Also, the “inhibition (INH)” value in experiment [9] was determined as 58.2%. Besides, the “Selectivity Index” value in [10] is given as 2.7.

As for `COc1ccc(OC)c(NC2=CC(=O)C3=C(OC(C)(C)C3)C2=O)c1`, the IC50 was 15.5 µM in experiment [1] and 12.3 µM in experiment [2]. In addition, the “inhibition (INH)” value in [9] came out at 7.5%. The “Selectivity Index” value in experiment [10] is 1.3.

Regarding `Cn1ncc2c1C(=O)C1=C(CC(C)(C)O1)C2=O`, the figures for the IC50 in [1] and in experiment [2] were 13.4 µM and 2.53 µM, respectively. In addition, the “inhibition (INH)” value in experiment [9] was found to be 38.57%. Moreover, the “Selectivity Index” value in experiment [10] came to 5.3.

With `COc1cc2c(cc1OC)C(=O)C(c1cc(OC)c(OC)cc1[N+](=O)[O-])=C(O)C2=O`, the IC50 in experiment [1] and in experiment [2] was greater than 100 µM in each case.

With `O=C1C=C(Nc2ccccc2)C(=O)c2ccccc21`, the half-inhibitory concentration (IC50) in experiment [1] is greater than 10 µM; in experiment [2] it was greater than 25 µM.

In the case of `O=C1c2ccccc2C(=O)c2c1[nH]c1ccccc21` [BENZOCARBAZOLEDIONE], the IC50 in [1] and in experiment [2] was greater than 10 µM each time.

As to `COc1cccc2c1C(=O)c1c(O)c3c(c(O)c1C2=O)C[C@@](O)(C(=O)CO)C[C@@H]3O[C@H]1C[C@H](N)[C@H](O)[C@H](C)O1` [DOXORUBICIN], the IC50 in experiment [3] was 0.31 µM; in experiment [4], 0.54 µM; in experiment [5], 0.32 µM; in experiment [6], 7.86 µM. Besides, the entries for the “Selectivity Index” value in experiment [7], in experiment [8] and in experiment [11] were 25, 15 and 25, respectively.

In the case of `CC1CS(=O)(=O)CCN1/N=C/c1ccc([N+](=O)[O-])o1` (stereo not given) [NIFURTIMOX], the IC50 was determined as 411 µM in experiment [1] and 21.1 µM in [2]. Also, in experiment [9], the “inhibition (INH)” value turned out to be 42.62%. Further, in experiment [10], the “Selectivity Index” value came out at 20.
